ChEMBL document CHEMBL4825662 (J Med Chem, 2021)
≈ marks a conversion by molar mass, not a printed value.

Tests used:
[1] = Protein binding in rat plasma assessed as unbound fraction at 5 uM by LC-MS/MS analysis based equilibrium dialysis method; format: ADME, cell-free
[2] = Half life in Beagle dog liver microsomes preincubated followed by NADPH addition and measured up to 45 mins by LC-MS/MS analysis
[3] = Apparent permeability of compound in wild type MDCK at 10 uM incubated for 1 hr by LC-MS/MS assay; format: ADME, Canis lupus familiaris; settings: dog
[4] = Half life in Sprague-Dawley rat liver microsomes preincubated followed by NADPH addition and measured up to 45 mins by LC-MS/MS analysis; format: ADME, Microsome
[5] = Protein binding in human plasma assessed as unbound fraction at 5 uM by LC-MS/MS analysis based equilibrium dialysis method; format: ADME, cell-free
[6] = Intrinsic clearance in Sprague-Dawley rat liver microsomes preincubated followed by NADPH addition and measured up to 45 mins by LC-MS/MS analysis; format: ADME, Microsome
[7] = Cytotoxicity against African green monkey Vero cells by MTT assay; format: cell-based; settings: chlorocebus sabaeus
Outline: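 Viability was assessed by MTT after culture with compound at 0.01 nM to 100 μM, run in parallel with plaque reduction assays. Values are the average of at least two testing occasions.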

[8] = Intrinsic clearance in Beagle dog liver microsomes preincubated followed by NADPH addition and measured up to 45 mins by LC-MS/MS analysis; format: ADME, Canis lupus familiaris, Microsome
[9] = Intrinsic clearance in human liver microsomes preincubated followed by NADPH addition and measured up to 45 mins by LC-MS/MS analysis; format: ADME, Microsome
[10] = Protein binding in dog plasma assessed as unbound fraction at 5 uM by LC-MS/MS analysis based equilibrium dialysis method; format: ADME, cell-free, Canis lupus familiaris
[11] = Kinetic solubility of compound in PBS at 200 uM at pH 7.4 by LC-MS/LC-UV analysis; format: physicochemical; settings: read-out: Kinetic_solubility
Outline: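 Compound added from DMSO into PBS pH 7.4; precipitation measured across a range of concentrations.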

[12] = Half life in human liver microsomes preincubated followed by NADPH addition and measured up to 45 mins by LC-MS/MS analysis; format: ADME, Microsome
Human orthopneumovirus = experiment: Antiviral activity against Respiratory syncytial virus A2 infected in African green monkey Vero cells by Plaque reduction assay; format: functional, organism-based
[13] = Cmax in Sprague-Dawley rat at 5 mg/kg, po administered via gavage measured after 0.02 to 24 hrs by tandem liquid chromatography/mass spectrometry; format: ADME, organism-based; design: route oral, dose 5 mg/kg, time upper 24 hrs, time lower 0.02 hrs; settings: in vivo
Outline: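 Male Sprague–Dawley rats weighing 200–250 g, 3 per route, were used. The i.v. bolus was 1 mg/kg at 1 mg/mL in 40:60 dimethylacetamide/saline. Oral gavage doses were 5 or 10 mg/kg at 5 mg/mL in 1% methyl cellulose with 0.1% Tween 80. Heparinized blood was taken at 0.02–24 h (ten time points). Plasma was analyzed by LC-MS/MS after acetonitrile precipitation.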

[14] = Apparent permeability across apical to basolateral side in MDCK-MDR1 cells at 10 uM measured at 60 mins by LC-MS/MS analysis; format: ADME, cell-based, Canis lupus familiaris; settings: dog, mdck-mdr1, 1 h, 10 µM
[15] = Intrinsic clearance in rat hepatocytes assessed per million cells at 3 uM measured up to 60 mins by LC-MS/MS analysis; format: ADME, cell-based, Hepatocyte; settings: read-out: CLH
[16] = Volume of distribution at steady state in Sprague-Dawley rat at 1 mg/kg, iv administered […] measured after 0.02 to 24 hrs by tandem liquid chromatography/mass spectrometry; format: ADME, organism-based; settings: in vivo, time 0.02-24 hrs, read-out: Vdss
Outline: (§1)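 Male Sprague–Dawley rats (200–250 g), 3 per route. IV bolus at 1 mg/kg, 1 mg/mL in 40:60 dimethylacetamide/saline; oral gavage at 5 or 10 mg/kg, 5 mg/mL in 1% methyl cellulose, 0.1% Tween 80 in water. Serial blood at 0.02–24 h (ten points) into heparin, spun at 4 °C, plasma frozen; acetonitrile protein precipitation, ESI LC-MS/MS with matrix curve and internal standards.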

[17] = Clearance in Sprague-Dawley rat at 1 mg/kg, iv administered […] measured after 0.02 to 24 hrs by tandem liquid chromatography/mass spectrometry; format: ADME, organism-based; settings: in vivo, time 0.02-24 hrs
[18] = Efflux ratio of apparent permeability in MDCK-MDR1 cells at 10 uM measured at 60 mins by LC-MS/MS analysis; format: ADME, cell-based, Canis lupus familiaris; settings: dog, mdck-mdr1, 1 h, 10 µM
[19] = Thermodynamic solubility in PBS at 1 to 100 uM at pH 7.4 by HPLC-UV method; format: physicochemical; settings: dose 1-100 µM, read-out: Therm_solubility
[20] = Oral bioavailability in Sprague-Dawley rat at 10 mg/kg administered via gavage measured after 0.02 to 24 hrs by tandem liquid chromatography/mass spectrometry; format: ADME, organism-based; settings: in vivo, time 0.02-24 hrs; outline: as §1

fraction unbound at 5 µM [1]	fraction unbound at 5 µM [5]	Microsomal intrinsic clearance [6] [µL/min]	intrinsic clearance [8] [µL/min]	intrinsic clearance (CLint) [9] [µL/min]	fraction unbound at 5 µM [10]	EC50 (Human orthopneumovirus) [nM]	SMILES	CC50 [7] [nM]	further results
0.24	0.17	< 31	< 28	488	0.14	310	CC(C)CCn1c(CN2C(=O)C3(CCCC3)c3ccncc32)nc2cc(CN)ccc21	23100	half-life [2]: > 100 min; Papp at 1 h, 10 µM [3]: 11 ×10⁻⁶ cm/s; half-life [4]: > 89 min; solubility kinetic at 200 µM [11]: 160 µM (≈ 66.8 µg/mL); half-life [12]: 6 min
0.333	0.184	45	6.23	50.7	0.151	0.8	CC(C)CCn1c(CN2C(=O)C3(CC3)c3ccc(F)cc32)nc2cc(CN)ccc21	3000	Cmax [13]: 44.2 ng/mL; Papp [14]: 0.75 10^-6 cm/s; hepatocyte CLint at 3 µM [15]: 43.1 µL/min/1e6 cells; Vd [16]: 54.3 L/kg; clearance [17]: 174 mL/min/kg; Ratio [18]: 88; solubility thermodynamic [19]: 176 µM (≈ 71.7 µg/mL); bioavailability [20]: 25%
